The source of these data is ChEMBL document CHEMBL1131303, “New cyclooxygenase-2/5-lipoxygenase inhibitors. 2. 7-tert-butyl-2,3-dihydro-3,3-dimethylbenzofuran derivatives as gastrointestinal safe antiinflammatory and analgesic agents: variations of the dihydrobenzofuran ring” (J Med Chem, 1998).

The subject of one experiment is Rattus norvegicus. The experiment is described as follows: Carrageenan paw edema index (CPE index) as ratio of the reduction in paw volume of tested compound relative to the compound tebufelone at peroral dose of 50 mg/kg. It counts as functional. Conditions: route oral. On the technique in general: Carrageenan injected into the paw causes an acute inflammation.
The species entered for experiment [1] is Mus musculus. Description: The compound was tested for effective dose for reduction in phenylquinone-induced abdominal constriction. It counts as functional. Conditions: Abdomen. A digest of the protocol:
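Phenylquinone-induced abdominal constriction assay run as an oral dose-response study. The ED50 was derived from reduction of constrictions.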

Experiment [2] deals with T1, Polyunsaturated fatty acid 5-lipoxygenase (Rattus norvegicus, UniProt P12527).
T1 sequence (P12527 whole entry): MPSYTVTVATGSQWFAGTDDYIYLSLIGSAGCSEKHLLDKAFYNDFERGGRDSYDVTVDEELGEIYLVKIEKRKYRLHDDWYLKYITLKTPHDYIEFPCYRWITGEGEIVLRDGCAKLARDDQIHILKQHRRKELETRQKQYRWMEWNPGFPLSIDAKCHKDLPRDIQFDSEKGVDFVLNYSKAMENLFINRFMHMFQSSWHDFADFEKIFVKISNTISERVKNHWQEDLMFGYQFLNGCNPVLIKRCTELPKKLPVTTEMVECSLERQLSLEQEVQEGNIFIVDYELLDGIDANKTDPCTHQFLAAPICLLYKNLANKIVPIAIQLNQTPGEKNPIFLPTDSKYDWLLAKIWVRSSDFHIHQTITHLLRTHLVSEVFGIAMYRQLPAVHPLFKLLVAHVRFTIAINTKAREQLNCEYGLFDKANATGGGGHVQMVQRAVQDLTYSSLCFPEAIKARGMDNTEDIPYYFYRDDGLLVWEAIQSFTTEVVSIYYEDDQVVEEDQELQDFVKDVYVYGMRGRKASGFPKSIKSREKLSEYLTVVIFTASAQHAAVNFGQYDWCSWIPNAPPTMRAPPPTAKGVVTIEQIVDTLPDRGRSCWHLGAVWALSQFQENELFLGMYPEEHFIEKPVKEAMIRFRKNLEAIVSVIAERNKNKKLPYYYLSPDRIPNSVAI
Description: Inhibition of 5-lipoxygenase (LOX)in RBL cells. It counts as cell-based.

Experiment [3] addresses T2, Prostaglandin G/H synthase 2 (Homo sapiens, UniProt P35354).
T2 sequence (P35354 whole entry): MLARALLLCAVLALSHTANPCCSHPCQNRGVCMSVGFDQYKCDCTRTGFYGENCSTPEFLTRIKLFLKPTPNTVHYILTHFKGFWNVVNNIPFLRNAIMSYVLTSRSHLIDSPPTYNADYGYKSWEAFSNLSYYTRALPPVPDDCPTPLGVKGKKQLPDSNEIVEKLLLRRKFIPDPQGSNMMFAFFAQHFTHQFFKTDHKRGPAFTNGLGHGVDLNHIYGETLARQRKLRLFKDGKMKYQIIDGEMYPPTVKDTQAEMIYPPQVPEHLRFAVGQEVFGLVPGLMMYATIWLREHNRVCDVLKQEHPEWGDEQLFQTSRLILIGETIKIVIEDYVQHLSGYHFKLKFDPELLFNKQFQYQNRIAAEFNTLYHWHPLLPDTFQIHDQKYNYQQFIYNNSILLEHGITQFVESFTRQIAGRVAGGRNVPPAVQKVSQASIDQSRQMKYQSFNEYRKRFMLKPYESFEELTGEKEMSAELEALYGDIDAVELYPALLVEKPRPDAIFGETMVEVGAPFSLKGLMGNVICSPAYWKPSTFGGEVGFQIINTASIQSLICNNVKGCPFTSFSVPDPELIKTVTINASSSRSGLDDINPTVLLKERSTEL

For experiment [4], the target named is Prostaglandin G/H synthase 1 (Homo sapiens, UniProt P23219). Description: Inhibition of Prostaglandin G/H synthase 1 (COX-1). The method, boiled down:
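Isolated human COX-1 enzyme from platelets. Duplicate samples were each tested in duplicate, and IC50 values were determined.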

Experiment [5] deals with Mus musculus. The experiment is described as follows: The compound was tested for reduction in phenylquinone-induced abdominal constriction and is expressed in % reduction at a po (per oral) dose of 70 mg/kg. It counts as functional, Abdomen. The method, boiled down:
(§1)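 Phenylquinone-induced abdominal constriction analgesia assay. A single oral screening dose of 70 mg/kg was given, and the read-out is percent reduction in constrictions versus control. Tebufelone and naproxen served as reference agents.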

Experiment [6] is filed under the species Mus musculus. Description: The compound was tested for reduction in phenylquinone-induced abdominal constriction. It counts as functional. Conditions: Abdomen.
Experiment [7] concerns Mus musculus. Description: The compound was tested for reduction in phenylquinone-induced abdominal constriction and is expressed in % reduction at a po (per pral) dose of 70 mg/kg. It counts as functional, Abdomen. The method, boiled down:
as §1

As a reminder, the ED50 is the midpoint of the dose-response relation. A lower ED50 goes with an effect at a small dose. As usually defined, the IC50 is the concentration at which inhibition is half-maximal.

Some results are limits rather than exact numbers.

Chain of Prostaglandin G/H synthase 1 (P23219 whole entry): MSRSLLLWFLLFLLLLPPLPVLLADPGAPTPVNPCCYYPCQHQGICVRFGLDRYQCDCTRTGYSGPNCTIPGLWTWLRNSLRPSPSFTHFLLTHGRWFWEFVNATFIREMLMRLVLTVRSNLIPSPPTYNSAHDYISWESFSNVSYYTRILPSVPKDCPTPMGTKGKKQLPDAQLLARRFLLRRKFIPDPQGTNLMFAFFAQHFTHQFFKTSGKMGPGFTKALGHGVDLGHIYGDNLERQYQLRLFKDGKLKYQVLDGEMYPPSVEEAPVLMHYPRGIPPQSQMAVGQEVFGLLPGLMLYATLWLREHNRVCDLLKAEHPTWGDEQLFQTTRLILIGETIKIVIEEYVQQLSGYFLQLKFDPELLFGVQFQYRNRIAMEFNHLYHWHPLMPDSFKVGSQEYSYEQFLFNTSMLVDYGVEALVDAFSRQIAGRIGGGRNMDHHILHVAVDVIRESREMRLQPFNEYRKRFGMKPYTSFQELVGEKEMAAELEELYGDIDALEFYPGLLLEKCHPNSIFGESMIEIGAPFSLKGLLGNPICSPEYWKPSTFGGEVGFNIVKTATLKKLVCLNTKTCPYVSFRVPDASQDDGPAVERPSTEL

Turning to `CC(C)(C)c1cc(C(=O)CCCC2CC2)cc2c1NCCC2(C)C`, the CPE index in the experiment on Rattus norvegicus is on record as 0.

As to `CC(C)(O)CC(=O)c1cc(C(C)(C)C)c2c(c1)C(C)(C)CCO2`, the CPE index in the experiment with Rattus norvegicus worked out at 0.48. For the compound `CCCCC(=O)c1cc2c(c(C(C)(C)C)c1)OCC2`, the 50% effect level in the experiment listed under Mus musculus [1] (ED50) was put at a dose of 0.6 mg/kg. Further, in the experiment on Rattus norvegicus, the CPE index was 0.69. Turning to `CC(C)(O)CC(=O)c1cc(C(C)(C)C)c2c(c1)C(C)(C)CO2`, in the experiment with Rattus norvegicus, the CPE index is given as 0.49. As for `CCc1cc(C(=O)CCCC2CC2)cc2c1OCC2(C)C`, the concentration for half-maximal inhibition (IC50) turned out to be 18 µM in experiment [2], 5 µM in experiment [3] and 20 µM in experiment [4]. Turning to `CC(C)(C)c1cc(C(=O)CCCC2CC2)cc2c1SCC2(C)C`, the CPE index with Rattus norvegicus came out at 0.74. Take `CCCC(=O)c1cc(C(C)(C)C)c2c(c1)C(C)(CC)CO2` (stereo not given): the Reduction in the experiment on Mus musculus [5] was 45%. In addition, in the experiment on Rattus norvegicus, the CPE index worked out at 0.68. `COc1ccc2cc([C@H](C)C(=O)O)ccc2c1` [NAPROXEN] registered an ED50 in the experiment listed under Mus musculus [6] of 1.3 mg/kg. Further, the CPE index in the experiment with Rattus norvegicus was found to be 1.06. In the experiment with Mus musculus [5], `CC(C)(O)CC(=O)c1cc2c(c(C(C)(C)C)c1)OCCC2` showed a Reduction of 50%. Further, the CPE index in the experiment on Rattus norvegicus amounted to 0.7. Consider `CC1(C)COc2ccc(C(=O)CCCC3CC3)cc21`, for which the figures for the IC50 in experiment [3] and in experiment [4] were 8 µM and 25 µM, respectively. Besides, in the experiment with Rattus norvegicus, the CPE index is 0.5. Take `CN1CCC(C)(C)c2cc(C(=O)CCCC3CC3)cc(C(C)(C)C)c21`: in the experiment with Rattus norvegicus, the CPE index turned out to be 0.37. As for `CN1CC(C)(C)c2cc(C(=O)CCCC3CC3)cc(C(C)(C)C)c21`, the CPE index with Rattus norvegicus was found to be 0.36. Take `CCCCC(=O)c1cc2c(c(C(C)(C)C)c1)OCCC2`: in the experiment with Rattus norvegicus, the CPE index came out at 0.21. Compound `CC(C)(C)c1cc(C(=O)CCCC2CC2)cc2c1OCC2(C)C` showed an ED50 in the experiment filed under Mus musculus [1] of 11 mg/kg.

Consider `CCCCC(=O)c1cc(C(C)(C)C)c2c(c1)C(C)(C)CO2`, for which the Reduction in the experiment on Mus musculus [5] was 38%.

With `CCCC(=O)c1ccc2c(c1)C(C)(C)CO2`, in the experiment with Rattus norvegicus, the CPE index worked out at 0.31.

Consider `CC(C)(C)c1cc(C(=O)CCCC2CC2)cc2c1OCC2`, for which the values for the IC50 in experiment [2], in experiment [3] and in experiment [4] were 12 µM, 15 µM and 5 µM, respectively. In the experiment filed under Mus musculus [1], it took a dose of 6 mg/kg to reach the 50% effect level (ED50). In addition, the CPE index with Rattus norvegicus is listed as 0.5. Turning to `O=C(CCCC1CC1)c1ccc2c(c1)CCO2`, in the experiment with Rattus norvegicus, the CPE index is on record as 0.13. On to `CCCCC(=O)c1cc(C(C)(C)C)c2c(c1)C(C)(C)CCO2`, for which the 50% effect level in the experiment listed under Mus musculus [1] (ED50) was put at a dose of 53 mg/kg. In addition, in the experiment on Rattus norvegicus, the CPE index is on record as 0.69. On to `C#CCCCC(=O)c1cc2c(c(C(C)(C)C)c1)OCC2`, for which the Reduction with Mus musculus [5] is 67%. In addition, the CPE index in the experiment with Rattus norvegicus was 0.84. Consider `CC(C)(C)c1cc(C(=O)CCCC2CC2)cc2c1OCCC2`, for which the CPE index with Rattus norvegicus worked out at 0.05. For `CCCCC(=O)c1cc(C(C)(C)C)c2c(c1)C(C)(C)CCN2`, the CPE index in the experiment on Rattus norvegicus is reported as 0.02. Regarding `CCCC(=O)c1cc(C(C)(C)C)c2c(c1)C(C)(C)CO2`, the 50% effect level in the experiment listed under Mus musculus [6] (ED50) was put at a dose of 21 mg/kg. `C#CCCCC(=O)c1cc2c(c(C(C)(C)C)c1)OCCC2` returned a Reduction in the experiment with Mus musculus [5] of 79%. In addition, the CPE index with Rattus norvegicus is given as 1.04. For `CC1(C)COc2c(C3CCCC3)cc(C(=O)CCCC3CC3)cc21`, the IC50 in experiment [3] was 20 µM; in experiment [4], above 100 µM. Moreover, in the experiment on Rattus norvegicus, the CPE index was found to be 0.27. As for `CC(C)(C)c1cc(C(=O)CCCC2CC2)cc2c1OCCC2(C)C`, the IC50 in experiment [2] was 8 µM; in experiment [3] it was 3 µM; in experiment [4] it was 20 µM. This compound also yielded a Reduction in the experiment with Mus musculus [5] of 10%. Moreover, the CPE index with Rattus norvegicus is 0.57. The compound `CC(C)(O)CC(=O)c1cc2c(c(C(C)(C)C)c1)OCC2` yielded an ED50 in the experiment listed under Mus musculus [1] of 21 mg/kg. Besides, the CPE index in the experiment on Rattus norvegicus turned out to be 0.98. On to `CC(C)(O)CC(=O)c1ccc2c(c1)C(C)(C)CO2`, for which the CPE index in the experiment with Rattus norvegicus came out at 0.39. As to `CCCCC(=O)c1cc(C(C)(C)C)c2c(c1)C(C)(C)CCN2C`, the figures for the half-inhibitory concentration (IC50) in experiment [3] and in experiment [4] were 0.3 µM and 2 µM, respectively. For the same compound, the CPE index in the experiment with Rattus norvegicus stood at 0.42. With `CCCCC(=O)c1ccc2c(c1)CCO2`, in the experiment with Rattus norvegicus, the CPE index was found to be 0.

In turn, `C#CCCCC(=O)c1cc(C(C)(C)C)c2c(c1)C(C)(C)CCO2` showed a Reduction with Mus musculus [5] of 46%. Besides, in the experiment on Rattus norvegicus, the CPE index was determined as 0.57. `C#CCCCC(=O)c1cc(C(C)(C)C)c(O)c(C(C)(C)C)c1` [TEBUFELONE] showed an ED50 in the experiment filed under Mus musculus [6] of 26 mg/kg.

In the experiment with Mus musculus [7], `CCCCC(=O)c1cc(C(C)(C)C)c2c(c1)C(C)(C)CCS2` came in with a Reduction of 17%. The IC50 in experiment [3] and in experiment [4] was 0.4 µM in each case. Moreover, the CPE index in the experiment with Rattus norvegicus was found to be 0.86. `CCCC(=O)c1cc(C(C)(C)C)c2c(c1)C(C)(C)CS2`: the ED50 in the experiment listed under Mus musculus [1] was determined as 74 mg/kg. The values for the IC50 in experiment [3] and in experiment [4] were 0.15 µM and 1.5 µM, respectively. Besides, the CPE index in the experiment with Rattus norvegicus is 1.04.
